Converted amounts (≈) assume the structure as drawn. The source made the active and inactive calls. The rule behind the calls is not given here.
Legend:
Bacillus subtilis [1] = assay: Antimicrobial activity against Bacillus subtilis ATCC 6633 assessed as inhibition of microbial growth incubated for 24 hrs; type: functional; conditions: ATCC 6633, 24 h
Method in brief: (§1)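 Broth microdilution. Strains grown overnight on TSA at 37°C, suspended to 10⁸ CFU/mL in Tryptone-Sel, then diluted to 10⁶ CFU/mL in double-strength Mueller-Hinton broth. Two-fold serial dilutions in sterile water (pH 7.4–7.7) mixed 1:1 with inoculum. Incubation 24 h at 37°C. MIC is the lowest concentration inhibiting growth. Duplicate wells, three independent experiments.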

Staphylococcus aureus [2] = assay: Antimicrobial activity against Staphylococcus aureus ATCC 6538 assessed as inhibition of microbial growth incubated for 24 hrs; type: functional; conditions: ATCC 6538, 24 h; method in brief: as §1
Enterococcus faecalis [3] = assay: Antimicrobial activity against Enterococcus faecalis ATCC 29121 assessed as inhibition of microbial growth incubated for 24 hrs; type: functional; conditions: ATCC 29121, 24 h; method in brief: as §1
Escherichia coli [4] = assay: Antimicrobial activity against Escherichia coli ATCC 8739 assessed as inhibition of microbial growth incubated for 24 hrs; type: functional; conditions: ATCC 8739, 24 h; method in brief: as §1
Pseudomonas aeruginosa [5] = assay: Antimicrobial activity against Pseudomonas aeruginosa ATCC 9027 assessed as inhibition of microbial growth incubated for 24 hrs; type: functional; conditions: ATCC 9027, 24 h; method in brief: as §1
Candida albicans [6] = assay: Antimicrobial activity against Candida albicans ATCC 10231 assessed as inhibition of microbial growth incubated for 48 hrs; type: functional; conditions: ATCC 10231, 48 h
Method in brief: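 C. albicans grown 48 h on Sabouraud at 20–25°C, suspended to 10⁸ CFU/mL, then diluted to 10⁶ CFU/mL in double-strength Mueller-Hinton broth. Two-fold serial dilutions in water (pH 7.4–7.7) mixed 1:1 with inoculum. Incubation 48 h at 25°C. MIC is the lowest concentration inhibiting growth. Duplicate wells, three independent experiments.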

[7] = Hemolytic activity in human RBC assessed as induction of hemolysis incubated for 1 hr; type: cell-based, Erythrocyte; conditions: red blood cells (erythrocytes), read-out: HD50
Method in brief: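 Human RBCs washed in PBS and used at 5% packed cell volume, mixed 1:1 with two-fold serial dilutions in PBS (pH 7.4–7.7). Incubation 1 h at 37°C, then centrifugation at 1500g for 10 min at 5°C. Supernatant absorbance read at 490 nm against PBS (0%) and 1% SDS/Tris (100%) controls. HC50 from three independent experiments, double duplicate.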

Bacillus subtilis [8] = assay: Microbicidal activity against Bacillus subtilis ATCC 6633 assessed as inhibition of colony growth incubated for 24 hrs followed by replating and further incubated for 24 hrs; type: functional; conditions: ATCC 6633, 24 h
Staphylococcus aureus [9] = assay: Microbicidal activity against Staphylococcus aureus ATCC 6538 assessed as inhibition of colony growth incubated for 24 hrs followed by replating and further incubated for 24 hrs; type: functional; conditions: ATCC 6538, 24 h
Enterococcus faecalis [10] = assay: Microbicidal activity against Enterococcus faecalis ATCC 29121 assessed as inhibition of colony growth incubated for 24 hrs followed by replating and further incubated for 24 hrs; type: functional; conditions: ATCC 29121, 24 h
Escherichia coli [11] = assay: Microbicidal activity against Escherichia coli ATCC 8739 assessed as inhibition of colony growth incubated for 24 hrs followed by replating and further incubated for 24 hrs; type: functional; conditions: ATCC 8739, 24 h
Pseudomonas aeruginosa [12] = assay: Microbicidal activity against Pseudomonas aeruginosa ATCC 9027 assessed as inhibition of colony growth incubated for 24 hrs followed by replating and further incubated for 24 hrs; type: functional; conditions: ATCC 9027, 24 h
Candida albicans [13] = assay: Microbicidal activity against Candida albicans ATCC 10231 assessed as inhibition of colony growth incubated for 48 hrs followed by replating and further incubated for 48 hrs; type: functional; conditions: ATCC 10231, 48 h
Escherichia coli [14] = assay: Induction of membrane depolarization in Escherichia coli ATCC 8739 incubated for 2 hrs by [DiSC3(5)] probe based fluorescence assay; type: functional, organism-based
Method in brief: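 E. coli ATCC8739 grown 2 h at 37°C in Mueller-Hinton broth, washed and resuspended in 20 mM glucose/5 mM HEPES pH 7.2 to OD600 0.05. DiSC3(5) added at 0.6 µM final and preincubated at 37°C until fluorescence stabilized. Compound added at 0.19–12.5 µM final; fluorescence (ex 620, em 670 nm) followed over 30 min. Duplicate, three independent experiments.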

Escherichia coli [15] = assay: Antimicrobial activity against Escherichia coli ATCC 8739 assessed as induction of blisters and protruding vesicles on cell surface at 1 to 8 times MIC incubated for 60 mins by surface electron microscopy; type: functional, organism-based
Escherichia coli [16] = assay: Antimicrobial activity against Escherichia coli ATCC 8739 assessed as induction of spherical elements around bacteria at 1 to 8 times MIC incubated for 60 mins by surface electron microscopy; type: functional, organism-based
Escherichia coli [17] = assay: Antimicrobial activity against Escherichia coli ATCC 8739 assessed as increase in region of cellular aggregation at 1 to 8 times MIC incubated for 60 mins by surface electron microscopy; type: functional, organism-based
Escherichia coli [18] = assay: Antimicrobial activity against Escherichia coli ATCC 8739 assessed as reduction in viable bacterial cell count at 1 times MIC incubated up to 120 mins by time kill assay relative to control; type: functional
Escherichia coli [19] = assay: Antimicrobial activity against Escherichia coli ATCC 8739 assessed as reduction in viable bacterial cell count at 8 times MIC incubated up to 120 mins by time kill assay relative to control; type: functional
Escherichia coli [20] = assay: Antimicrobial activity against Escherichia coli ATCC 8739 assessed as reduction in viable bacterial cell count at 4 to 8 times MIC incubated for 40 to 60 mins by time kill assay relative to control; type: functional, organism-based
Escherichia coli [21] = assay: Antimicrobial activity against Escherichia coli ATCC 8739 assessed as effect on bacterial morphology by measuring bacterial length at 1 to 8 times MIC incubated for 60 mins by surface electron microscopy (reference value: 2 micrometer); type: functional
Escherichia coli [22] = assay: Antimicrobial activity against Escherichia coli ATCC 8739 assessed as inhibition of microbial growth measured after 8 passes in presence of sublethal compound concentration concentrations; type: functional

## CC(=O)N[C@@H](CCCCN)c1nc(C)sc1C(=O)N[C@@H](C)c1nc(CCCCN)sc1C(=O)N[C@@H](C)c1nc(C)sc1C(=O)N[C@@H](CCCCN)c1nc(C)sc1C(=O)N[C@@H](C)c1nc(CCCCN)sc1C(=O)N[C@@H](C)c1nc(C)sc1C(=O)N[C@@H](CCCCN)c1nc(C)sc1C(=O)N[C@@H](C)c1nc(CCCCN)sc1C(=O)N[C@@H](C)c1nc(C)sc1C(=O)N[C@@H](CCCCN)c1nc(C)sc1C(=O)N[C@@H](C)c1nc(CCCCN)sc1C(=O)N[C@@H](C)c1nc(C)sc1C(N)=O
Bacillus subtilis [1]
  MIC: 0.5 µM
Staphylococcus aureus [2]
  MIC: 26 µM
Enterococcus faecalis [3]
  MIC: > 150 µM
Escherichia coli [4]
  MIC: 1.6 µM
Pseudomonas aeruginosa [5]
  MIC: 3.9 µM
Candida albicans [6]
  MIC: 3.7 µM
[7]
  HC50 at 1 h: > 100 µM
Bacillus subtilis [8]
  MBC: 0.5 µM (≈ 1.27 µg/mL)
Staphylococcus aureus [9]
  MBC: 57 µM (≈ 144 µg/mL)
Enterococcus faecalis [10]
  MBC: > 150 µM
Escherichia coli [11]
  MBC: 1.6 µM (≈ 4.06 µg/mL)
Pseudomonas aeruginosa [12]
  MBC: 5.2 µM (≈ 13.2 µg/mL)
Candida albicans [13]
  MBC: 3.7 µM (≈ 9.38 µg/mL)

## CC(=O)N[C@@H](CCCCN)c1nc(C)sc1C(=O)N[C@@H](C)c1nc(CCCCN)sc1C(=O)N[C@@H](C)c1nc(C)sc1C(=O)N[C@@H](CCCCN)c1nc(C)sc1C(=O)N[C@@H](C)c1nc(CCCCN)sc1C(=O)N[C@@H](C)c1nc(C)sc1C(=O)N[C@@H](CCCCN)c1nc(C)sc1C(=O)N[C@@H](C)c1nc(CCCCN)sc1C(=O)N[C@@H](C)c1nc(C)sc1C(N)=O
Bacillus subtilis [1]
  MIC: 0.8 µM
Staphylococcus aureus [2]
  MIC: > 150 µM
Enterococcus faecalis [3]
  MIC: > 150 µM
Escherichia coli [4]
  MIC: 5.2 µM
Pseudomonas aeruginosa [5]
  MIC: 42 µM
Candida albicans [6]
  MIC: 10.4 µM
[7]
  HC50 at 1 h: > 100 µM
Bacillus subtilis [8]
  MBC: 0.8 µM (≈ 1.53 µg/mL)
Staphylococcus aureus [9]
  MBC: > 150 µM
Enterococcus faecalis [10]
  MBC: > 150 µM
Escherichia coli [11]
  MBC: 7.3 µM (≈ 14 µg/mL)
Pseudomonas aeruginosa [12]
  MBC: 83 µM (≈ 159 µg/mL)
Candida albicans [13]
  MBC: 10.4 µM (≈ 19.9 µg/mL)

## CC(=O)N[C@@H](CCCNC(=N)N)c1nc(C)sc1C(=O)N[C@@H](C)c1nc(CCCNC(=N)N)sc1C(=O)N[C@@H](C)c1nc(C)sc1C(=O)N[C@@H](CCCNC(=N)N)c1nc(C)sc1C(=O)N[C@@H](C)c1nc(CCCNC(=N)N)sc1C(=O)N[C@@H](C)c1nc(C)sc1C(=O)N[C@@H](CCCNC(=N)N)c1nc(C)sc1C(=O)N[C@@H](C)c1nc(CCCNC(=N)N)sc1C(=O)N[C@@H](C)c1nc(C)sc1C(=O)N[C@@H](CCCNC(=N)N)c1nc(C)sc1C(=O)N[C@@H](C)c1nc(CCCNC(=N)N)sc1C(=O)N[C@@H](C)c1nc(C)sc1C(N)=O
Escherichia coli [14]
  Activity: Dose-dependent effect
Escherichia coli [15]
  Activity: Active
Escherichia coli [16]
  Activity: Dose-dependent effect
Escherichia coli [17]
  Activity: Active
Bacillus subtilis [1]
  MIC: 0.6 µM
Staphylococcus aureus [2]
  MIC: 3.1 µM
Enterococcus faecalis [3]
  MIC: 20.8 µM
Escherichia coli [4]
  MIC: 1.8 µM
Pseudomonas aeruginosa [5]
  MIC: 4.2 µM
Candida albicans [6]
  MIC: 6.2 µM
[7]
  HC50 at 1 h: > 100 µM
Bacillus subtilis [8]
  MBC: 0.8 µM (≈ 2.21 µg/mL)
Staphylococcus aureus [9]
  MBC: 7.8 µM (≈ 21.5 µg/mL)
Enterococcus faecalis [10]
  MBC: 25 µM (≈ 69 µg/mL)
Escherichia coli [11]
  MBC: 2.3 µM (≈ 6.34 µg/mL)
Pseudomonas aeruginosa [12]
  MBC: 4.7 µM (≈ 13 µg/mL)
Candida albicans [13]
  MBC: 6.2 µM (≈ 17.1 µg/mL)
Escherichia coli [18]
  Activity: 0.95 log10CFU/ml
Escherichia coli [19]
  Activity: 4.73 log10CFU/ml
Escherichia coli [20]
  Activity: Active
Escherichia coli [21]
  Activity: 1.3 um
Escherichia coli [22]
  MIC: Active

Reference: ChEMBL document CHEMBL4619808, “Tailoring the Physicochemical Properties of Antimicrobial Peptides onto a Thiazole-Based γ-Peptide Foldamer” (J Med Chem, 2020)
